Assay results from different studies.
Each line is one published result; the experiments were not run side by side.
Cell line: HOP-62
Effect on: cell growth or viability

Compound | technique | tested at | time | measurement | value
COc1cccc(Oc2ccccc2NC(=O)CNC(=O)c2cccc3ccccc23)c1 | SRB |  | 48 h | GI50 | 0.302 µM
O=C1Nc2ccccc2C1=NNc1nnc2n1N=C(c1ccccc1)CS2 | SRB | 10 µM |  | inhibition | 54%
c1ccc2cc(Cn3cc[n+](Cc4ccc5ccccc5c4)c3)ccc2c1 | SRB |  |  | TGI | 17 µM
COc1ccc(C(=O)/C=C/c2cccc3ccccc23)cc1S(N)(=O)=O | SRB | 10 µM |  | inhibition | 82%
CCCc1n(Cc2ccc3ccccc3n2)cc[n+]1Cc1ccc2ccccc2n1 | SRB |  |  | TGI | 19.4 µM
COc1ccc(-c2ccc(-c3ccc(C(=N)N)nc3)s2)cc1 | SRB |  |  | GI50 | 1.8 µM
O=C1NCCc2[nH]c(-c3ccncc3)cc21 |  |  |  | IC50 | 9.94 µM
COc1ccc(-c2ccc(-c3ccc(C(=N)N)nc3)s2)cc1Cl | SRB |  |  | GI50 | 1.9 µM
O=C1NC(=NCc2cccs2)S/C1=C\c1ccc2ncccc2c1 |  |  |  | IC50 | > 10 µM
CCCCc1n(Cc2ccc3ccccc3n2)cc[n+]1Cc1ccc2ccccc2n1 | SRB |  |  | TGI | 12 µM
COc1ccc(C(=O)/C=C/c2c(F)cccc2Cl)cc1S(N)(=O)=O | SRB |  | 48 h | GI50 | 3 µM
COc1cccc2c1C(=O)c1c(O)c3c(c(O)c1C2=O)C[C@@](O)(C(=O)CO)C[C@@H]3O[C@H]1C[C@H](N)[C@H](O)[C@H](C)O1 | SRB | 10 µg/mL | 48 h | inhibition | 98.9%
